Test results taken from ChEMBL document CHEMBL1926616, “Design, synthesis and biological evaluation of novel glycosylated diphyllin derivatives as topoisomerase II inhibitors” (Eur J Med Chem, 2012).
Active and inactive are the calls of the source. No cut-off for these calls is given here.

Experiments:
[1] = system: HL-60; test: Cell cycle arrest in human HL60 cells assessed as accumulation at G2/M phase at 1 uM after 24 hrs using propidium iodide stain by FACS-flow cytometry (reference value: 22.6%); assay type: functional
[2] = system: HCT-116; test: Cytotoxicity against human HCT116 cells after 72 hrs by sulforhodamine B and MTT assay; assay type: functional, cell-based; conditions: HCT-116, 72 h
Method in brief: (§1)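 Log-phase cells were plated overnight and exposed for 72 h to a 5-concentration gradient, in triplicate wells. SRB arm: 10% cold TCA fixation for 1 h at 4 °C, 4 mg/ml SRB in 1% acetic acid for 15 min, dye dissolved in 10 mM Tris-HCl, read at 520 nm. MTT arm: 5 mg/mL MTT for 4 h at 37 °C, SDS-isobutanol-HCl solubilisation for 12–20 h, read at 570 nm. IC50 by Logit method from at least 3 independent tests.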

[3] = system: HCT-116; test: Cell cycle arrest in human HCT116 cells assessed as accumulation at G0/G1 phase at 1 to 10 uM after 24 hrs using propidium iodide stain by FACS-flow cytometry; assay type: functional, cell-based
[4] = system: KB; test: Cytotoxicity against vincristine-selected multi drug-resistant human KB cells after 72 hrs by sulforhodamine B and MTT assay; assay type: functional, cell-based
Method in brief: (§2)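 Log-phase cells were seeded, preincubated (overnight for SRB, 24 h for MTT), then given a five-concentration gradient in triplicate wells for 72 h. For MTT, reagent was added for 4 h at 37 °C, solubilized in SDS-isobutanol-HCl for 12-20 h, and read at 570 nm. IC50 was derived by the Logit method from at least 3 independent tests.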

[5] = biological target: DNA topoisomerase 2-alpha (Homo sapiens) (UniProt P11388); test: Inhibition of human topoisomerase 2-mediated decatenation of kinetoplast DNA at 100 uM after 15 mins by agarose gel electrophoresis
Method in brief: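 ATP-dependent kDNA decatenation by 1 unit Topo II in 50 mM Tris-HCl pH 7.7, 50 mM KCl, 5 mM MgCl2, 1 mM ATP, 0.5 mM DTT, 0.5 mM EDTA and BSA, run for 15 min at 37 °C. Stopped with 10% SDS, then run on 1% agarose in TAE at 4 V/cm for 1 h and stained with ethidium bromide.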

[6] = system: HCT-116; test: Cell cycle arrest in human HCT116 cells assessed as accumulation at G2/M phase at 1 to 10 uM using propidium iodide stain by FACS-flow cytometry; assay type: functional, cell-based; conditions: TDE = time-dependent effect
[7] = system: HCT-116; test: Cell cycle arrest in human HCT116 cells assessed as accumulation at G2/M phase after 24 hrs using propidium iodide stain by FACS-flow cytometry; assay type: functional, cell-based
[8] = system: KB; test: Cytotoxicity against human KB cells after 72 hrs by sulforhodamine B and MTT assay; assay type: functional, cell-based; method in brief: as §1
[9] = system: MCF7; test: Cytotoxicity against human MCF7 cells after 72 hrs by sulforhodamine B and MTT assay; assay type: functional, cell-based; conditions: MCF7, 72 h; method in brief: as §1
[10] = system: K562; test: Resistance index, ratio of IC50 for adriamycin-selected multi drug-resistant human K562 cells to IC50 for human K562 cells; assay type: functional
Method in brief: (§3)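 Resistance factor is the IC50 in the resistant line divided by the IC50 in the parental line. Both IC50s come from 72 h SRB/MTT growth-inhibition assays, derived by the Logit method from at least 3 independent tests.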

[11] = system: HL-60; test: Cell cycle arrest in human HL60 cells assessed as accumulation at G2/M phase after 24 hrs using propidium iodide stain by FACS-flow cytometry; assay type: functional, cell-based
[12] = system: HCT-116; test: Cell cycle arrest in human HCT116 cells assessed as accumulation at G0/G1 phase after 24 hrs using propidium iodide stain by FACS-flow cytometry; assay type: functional, cell-based
[13] = system: HCT-116; test: Cell cycle arrest in human HCT116 cells assessed as accumulation at G0/G1 phase at 1 to 10 uM using propidium iodide stain by FACS-flow cytometry; assay type: functional, cell-based; conditions: TDE = time-dependent effect
[14] = system: HL-60; test: Cell cycle arrest in human HL60 cells assessed as accumulation at G0/G1 phase at 10 uM after 24 hrs using propidium iodide stain by FACS-flow cytometry (reference value: 39%); assay type: functional
[15] = system: HL-60; test: Cell cycle arrest in human HL60 cells assessed as accumulation at S phase at 1 uM after 24 hrs using propidium iodide stain by FACS-flow cytometry (reference value: 38.4%); assay type: functional
[16] = system: HL-60; test: Cell cycle arrest in human HL60 cells assessed as accumulation at G2/M phase at 1 to 10 uM using propidium iodide stain by FACS-flow cytometry; assay type: functional, cell-based; conditions: TDE = time-dependent effect
[17] = system: KB; test: Resistance index, ratio of IC50 for vincristine-selected multi drug-resistant human KB cells to IC50 for human KB cells; assay type: functional; method in brief: as §3
[18] = system: HL-60; test: Cell cycle arrest in human HL60 cells assessed as accumulation at G0/G1 phase after 24 hrs using propidium iodide stain by FACS-flow cytometry; assay type: functional, cell-based
[19] = system: HL-60; test: Cell cycle arrest in human HL60 cells assessed as accumulation at G0/G1 phase at 1 to 10 uM using propidium iodide stain by FACS-flow cytometry; assay type: functional, cell-based; conditions: TDE = time-dependent effect
[20] = system: HL-60; test: Cell cycle arrest in human HL60 cells assessed as accumulation at G0/G1 phase at 1 uM after 24 hrs using propidium iodide stain by FACS-flow cytometry (reference value: 39%); assay type: functional
[21] = system: HL-60; test: Induction of apoptosis in human HL60 cells assessed as DNA fragmentation at 10 uM after 36 hrs by gel electrophoresis; assay type: functional, cell-based
Method in brief: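 HL-60 cells were seeded and exposed to compound for 36 h. Harvested cells were lysed with an equal volume of 1.2% SDS, and the fragmented DNA was extracted and resolved by gel electrophoresis.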

[22] = system: HCT-116; test: Cell cycle arrest in human HCT116 cells assessed as accumulation at G2/M phase at 1 to 10 uM after 24 hrs using propidium iodide stain by FACS-flow cytometry; assay type: functional, cell-based
[23] = system: K562; test: Cytotoxicity against human K562 cells after 72 hrs by sulforhodamine B and MTT assay; assay type: functional, cell-based; conditions: K562, 72 h; method in brief: as §2
[24] = system: HL-60; test: Cell cycle arrest in human HL60 cells assessed as accumulation at G2/M phase at 10 uM after 24 hrs using propidium iodide stain by FACS-flow cytometry (reference value: 22.6%); assay type: functional
[25] = system: K562; test: Cytotoxicity against adriamycin-selected multi drug-resistant human K562 cells after 72 hrs by sulforhodamine B and MTT assay; assay type: functional, cell-based; conditions: K562, 72 h; method in brief: as §2
[26] = system: HL-60; test: Cell cycle arrest in human HL60 cells assessed as accumulation at S phase at 10 uM after 24 hrs using propidium iodide stain by FACS-flow cytometry (reference value: 38.4%); assay type: functional

DNA topoisomerase 2-alpha (Homo sapiens), sequence (P11388 whole entry): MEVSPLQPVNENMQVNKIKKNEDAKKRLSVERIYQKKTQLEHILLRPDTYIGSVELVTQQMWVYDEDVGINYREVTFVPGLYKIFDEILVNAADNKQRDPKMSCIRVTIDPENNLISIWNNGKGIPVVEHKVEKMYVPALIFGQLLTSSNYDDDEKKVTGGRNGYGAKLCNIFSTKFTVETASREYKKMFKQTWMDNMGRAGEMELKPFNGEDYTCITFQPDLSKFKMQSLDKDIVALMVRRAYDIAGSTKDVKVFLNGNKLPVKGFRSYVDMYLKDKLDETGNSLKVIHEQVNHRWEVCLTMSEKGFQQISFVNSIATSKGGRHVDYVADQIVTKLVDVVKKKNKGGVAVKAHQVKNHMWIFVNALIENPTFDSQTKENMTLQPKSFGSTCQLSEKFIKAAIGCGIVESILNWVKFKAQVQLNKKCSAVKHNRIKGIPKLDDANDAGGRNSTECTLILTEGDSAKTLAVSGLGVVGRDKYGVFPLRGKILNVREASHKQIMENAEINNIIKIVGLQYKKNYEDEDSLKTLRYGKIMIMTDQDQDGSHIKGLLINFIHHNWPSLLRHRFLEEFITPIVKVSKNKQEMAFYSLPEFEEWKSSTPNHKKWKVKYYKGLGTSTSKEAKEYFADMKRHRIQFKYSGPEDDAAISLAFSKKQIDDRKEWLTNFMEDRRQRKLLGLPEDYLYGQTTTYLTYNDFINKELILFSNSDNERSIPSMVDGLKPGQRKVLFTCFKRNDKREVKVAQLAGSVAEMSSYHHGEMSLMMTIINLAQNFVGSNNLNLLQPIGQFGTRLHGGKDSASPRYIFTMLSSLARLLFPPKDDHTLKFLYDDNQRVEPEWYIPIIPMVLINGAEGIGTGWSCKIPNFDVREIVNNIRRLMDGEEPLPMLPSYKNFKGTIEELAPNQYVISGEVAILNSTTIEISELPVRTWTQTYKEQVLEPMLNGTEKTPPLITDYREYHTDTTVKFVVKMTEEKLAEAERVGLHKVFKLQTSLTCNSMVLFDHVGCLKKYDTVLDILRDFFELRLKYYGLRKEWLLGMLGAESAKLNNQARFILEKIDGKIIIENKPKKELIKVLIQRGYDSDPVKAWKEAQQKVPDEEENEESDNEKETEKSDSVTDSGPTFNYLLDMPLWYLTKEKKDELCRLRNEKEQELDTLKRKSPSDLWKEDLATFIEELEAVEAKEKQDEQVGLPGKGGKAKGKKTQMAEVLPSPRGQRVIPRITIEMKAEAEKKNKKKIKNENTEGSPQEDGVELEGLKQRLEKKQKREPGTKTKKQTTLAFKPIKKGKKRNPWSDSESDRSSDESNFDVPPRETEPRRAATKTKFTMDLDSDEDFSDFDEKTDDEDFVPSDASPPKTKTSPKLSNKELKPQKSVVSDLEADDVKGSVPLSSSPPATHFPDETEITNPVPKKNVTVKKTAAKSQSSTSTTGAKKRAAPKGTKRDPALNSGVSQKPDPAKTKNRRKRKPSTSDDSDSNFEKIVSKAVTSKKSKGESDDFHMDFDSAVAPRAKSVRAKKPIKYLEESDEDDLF

COc1cc2c(O[C@@H]3O[C@H](C)[C@@H](O)[C@H](O)[C@H]3O)c3c(c(-c4ccc5c(c4)OCO5)c2cc1OC)C(=O)OC3 [PATENTIFLORIN A]
Activity [1]: 16.1%
IC50 [2]: 990 nM
Activity [3]: Active
IC50 [4]: 573 nM
inhibition [5]: inactive
Activity [6]: tde
Activity [7]: Dose-dependent effect
IC50 [8]: 93 nM
IC50 [9]: 440 nM
Ratio IC50 [10]: 11.3
Activity [11]: Dose-dependent effect
Activity [12]: Dose-dependent effect
Activity [13]: tde
Activity [14]: 54.4%
Activity [15]: 38%
Activity [16]: tde
Ratio IC50 [17]: 6.2
Activity [18]: Dose-dependent effect
Activity [19]: tde
Activity [20]: 45.9%
Activity [21]: Active
Activity [22]: Active
IC50 [23]: 1430 nM
Activity [24]: 22.8%
IC50 [25]: 16100 nM
Activity [26]: 22.8%

COc1cc2c(O[C@@H]3OC[C@@H](O)[C@H](O)[C@H]3O)c3c(c(-c4ccc5c(c4)OCO5)c2cc1OC)C(=O)OC3
Activity [1]: 18.9%
IC50 [2]: 820 nM
Activity [3]: Active
IC50 [4]: 1190 nM
inhibition [5]: inactive
Activity [6]: tde
Activity [7]: Dose-dependent effect
IC50 [8]: 410 nM
IC50 [9]: 1550 nM
Ratio IC50 [10]: 13.4
Activity [11]: Dose-dependent effect
Activity [12]: Dose-dependent effect
Activity [13]: tde
Activity [14]: 47%
Activity [15]: 35.5%
Activity [16]: tde
Ratio IC50 [17]: 2.9
Activity [18]: Dose-dependent effect
Activity [19]: tde
Activity [20]: 45.6%
Activity [21]: Active
Activity [22]: Active
IC50 [23]: 4400 nM
Activity [24]: 19.2%
IC50 [25]: 58800 nM
Activity [26]: 33.8%
